The target of test [1] is Neuronal acetylcholine receptor subunit alpha-7 (Homo sapiens, UniProt P36544). Kind of test: Inhibition of human alpha7 nAChR expressed in Xenopus laevis oocytes assessed as inhibition of acetylcholine-induced current response at 10 uM by two-electrode voltage-clamp method relative to control. Particulars: Oocyte. It counts as cell-based. A digest of the protocol:
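Stage IV–V X. laevis oocytes expressing equal-ratio cRNAs of α2β4, α3β4, α4β4 or α7 subunits; TEVC 1–5 days after injection. ACh 300 μM, 1 s at 60 s intervals. 10 μM peptide as 5 min static bath, normalized to ACh response after 5 min bath of control saline; mean ± SD, n = 4.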

The species named for test [2] is Homo sapiens. As to the kind of experiment: Selectivity ratio of IC50 for human alpha4beta2 nAChR to IC50 for human alpha6/alpha3beta4 nAChR. In short, it runs like this:
(§1)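 Ratio of each subtype's IC50, from TEVC inhibition of ACh-evoked currents in X. laevis oocytes, to the IC50 at the same species' α6/α3β4 nAChR; IC50 values with 95% CI, n = number of oocytes.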

The species entered for test [3] is Rattus norvegicus. As to the kind of experiment: Selectivity ratio of IC50 for rat alpha3beta2 nAChR to IC50 for rat alpha6/alpha3beta4 nAChR. In short, it runs like this:
as §1

Test [4] concerns the target Neuronal acetylcholine receptor; alpha3/beta2 (Rattus norvegicus) (UniProt P04757+P12390). As to the kind of experiment: Inhibition of rat alpha3beta2 nAChR expressed in Xenopus laevis oocytes assessed as inhibition of acetylcholine-induced current response at 10 uM by two-electrode voltage-clamp method relative to control. It counts as cell-based. The following applies: Oocyte. In short, it runs like this: (§2)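 Oocytes (stage IV–V) injected with equal-ratio cRNAs of cloned subunits; TEVC 1–5 days post-injection. ACh 100 μM for β2-containing and α9α10 subtypes, 1 s pulses every 60 s. Peptide 10 μM in 5 min static bath; response normalized to ACh response after 5 min control-saline bath; mean ± SD, n = 4.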
A general note: In two-electrode clamp one electrode senses voltage and the other passes current.

Test [5] deals with Neuronal acetylcholine receptor; alpha4/beta2 (Homo sapiens, UniProt P17787+P43681). As to the kind of experiment: Inhibition of human alpha4beta2 nAChR expressed in Xenopus laevis oocytes assessed as inhibition of acetylcholine-induced current response at 10 uM by two-electrode voltage-clamp method relative to control. The class given is cell-based. Particulars: Oocyte. A digest of the protocol:
as §2

Test [6] concerns the target Nicotinic acetylcholine receptor alpha6/alpha3/beta4 (Rattus norvegicus) (UniProt P04757+P12392+P43143). Kind of test: Inhibition of rat alpha6beta4 nAChR expressed in Xenopus laevis oocytes assessed as recovery of acethylcholine-evoked currents at 10 uM treated for 10 mins followed by compound washout by two-electrode voltage-clamp method relative to control. The class given is cell-based. Particulars: Oocyte. Set-up: scale not given: the % may be the effect or the level left.

In test [7] the target is Neuronal acetylcholine receptor; alpha4/beta4 (Rattus norvegicus, UniProt P09483+P12392). It counts as cell-based, Oocyte.
For test [8], the species on record is Homo sapiens. As to the kind of experiment: Selectivity ratio of IC50 for human alpha1beta1deltaepsilon nAChR to IC50 for human alpha6/alpha3beta4 nAChR. In short, it runs like this:
as §1

For test [9], the species on record is Homo sapiens. Kind of test: Selectivity ratio of IC50 for human alpha3beta2 nAChR to IC50 for human alpha6/alpha3beta4 nAChR. In short, it runs like this:
as §1

The species named for test [10] is Homo sapiens. Kind of test: Selectivity ratio of IC50 for human alpha7 nAChR to IC50 for human alpha6/alpha3beta4 nAChR. In short, it runs like this: as §1
For test [11], the species on record is Rattus norvegicus. Kind of test: Selectivity ratio of IC50 for rat alpha4beta2 nAChR to IC50 for rat alpha6/alpha3beta4 nAChR. A digest of the protocol:
as §1

Test [12] addresses Neuronal acetylcholine receptor; alpha3/beta4 (Homo sapiens, UniProt P30926+P32297). As to the kind of experiment: Inhibition of human alpha3beta4 nAChR expressed in Xenopus laevis oocytes assessed as inhibition of acetylcholine-induced current response by two-electrode voltage-clamp method. The class given is cell-based, Oocyte. In short, it runs like this:
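TEVC on stage IV–V oocytes 1–5 days after equal-ratio cRNA injection (α2β4, α3β4, α4β4, α7). ACh 300 μM, 1 s pulses at 60 s intervals under frog saline perfusion. Peptide perfused to 1 μM, normalized to average of three control responses; higher concentrations by 5 min static bath. IC50 with 95% CI, n oocytes.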

Where a SMILES comes first, the peptide text is derived from it. Bridges are numbered along the chain shown (N, C = ends).

Sequence of Neuronal acetylcholine receptor subunit alpha-7 (P36544 whole entry): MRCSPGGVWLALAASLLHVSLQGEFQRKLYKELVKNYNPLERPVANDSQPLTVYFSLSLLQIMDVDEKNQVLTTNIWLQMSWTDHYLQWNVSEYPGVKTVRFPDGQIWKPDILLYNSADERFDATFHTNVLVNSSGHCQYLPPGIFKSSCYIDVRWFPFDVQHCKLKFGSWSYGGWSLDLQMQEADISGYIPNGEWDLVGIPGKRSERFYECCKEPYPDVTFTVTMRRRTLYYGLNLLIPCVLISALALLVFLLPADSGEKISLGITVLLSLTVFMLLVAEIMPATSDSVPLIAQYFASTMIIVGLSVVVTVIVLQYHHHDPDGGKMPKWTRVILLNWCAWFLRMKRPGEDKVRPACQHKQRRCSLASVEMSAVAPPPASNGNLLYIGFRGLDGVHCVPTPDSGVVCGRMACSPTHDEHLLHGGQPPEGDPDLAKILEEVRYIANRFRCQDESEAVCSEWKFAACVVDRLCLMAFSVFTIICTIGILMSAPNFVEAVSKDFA
Sequence of Neuronal acetylcholine receptor; alpha4/beta4 (P09483 whole entry): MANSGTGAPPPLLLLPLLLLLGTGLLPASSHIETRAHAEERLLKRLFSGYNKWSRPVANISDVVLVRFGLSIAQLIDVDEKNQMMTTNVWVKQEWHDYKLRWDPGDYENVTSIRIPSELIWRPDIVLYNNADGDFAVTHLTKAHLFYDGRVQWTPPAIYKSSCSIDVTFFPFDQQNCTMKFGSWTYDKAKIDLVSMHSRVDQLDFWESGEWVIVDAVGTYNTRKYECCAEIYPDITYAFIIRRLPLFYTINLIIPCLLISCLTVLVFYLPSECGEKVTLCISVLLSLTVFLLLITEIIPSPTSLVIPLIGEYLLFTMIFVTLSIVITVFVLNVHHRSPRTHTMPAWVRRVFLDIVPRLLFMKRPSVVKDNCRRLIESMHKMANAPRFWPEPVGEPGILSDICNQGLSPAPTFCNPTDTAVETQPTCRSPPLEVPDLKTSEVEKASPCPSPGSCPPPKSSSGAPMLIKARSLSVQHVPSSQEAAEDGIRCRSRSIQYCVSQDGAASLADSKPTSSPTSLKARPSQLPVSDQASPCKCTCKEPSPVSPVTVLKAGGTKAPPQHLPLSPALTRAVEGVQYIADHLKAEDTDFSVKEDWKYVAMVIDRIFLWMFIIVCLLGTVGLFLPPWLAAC
Sequence of Neuronal acetylcholine receptor; alpha4/beta4 (P12392 whole entry): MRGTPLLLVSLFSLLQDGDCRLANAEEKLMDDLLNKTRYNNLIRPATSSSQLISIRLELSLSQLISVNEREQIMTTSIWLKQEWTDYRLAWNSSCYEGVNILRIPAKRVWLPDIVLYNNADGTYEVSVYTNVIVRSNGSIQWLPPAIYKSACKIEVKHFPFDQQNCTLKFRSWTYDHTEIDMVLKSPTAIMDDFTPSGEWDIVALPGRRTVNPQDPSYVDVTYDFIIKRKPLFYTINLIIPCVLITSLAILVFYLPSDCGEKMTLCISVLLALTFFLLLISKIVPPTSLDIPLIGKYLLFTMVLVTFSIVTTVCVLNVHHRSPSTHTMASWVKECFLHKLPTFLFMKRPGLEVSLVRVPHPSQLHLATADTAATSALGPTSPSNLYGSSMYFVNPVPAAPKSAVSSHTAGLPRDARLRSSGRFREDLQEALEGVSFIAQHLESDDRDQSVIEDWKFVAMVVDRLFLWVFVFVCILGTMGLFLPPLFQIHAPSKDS
Sequence of Neuronal acetylcholine receptor; alpha3/beta4 (P30926 whole entry, the tested form may be a part): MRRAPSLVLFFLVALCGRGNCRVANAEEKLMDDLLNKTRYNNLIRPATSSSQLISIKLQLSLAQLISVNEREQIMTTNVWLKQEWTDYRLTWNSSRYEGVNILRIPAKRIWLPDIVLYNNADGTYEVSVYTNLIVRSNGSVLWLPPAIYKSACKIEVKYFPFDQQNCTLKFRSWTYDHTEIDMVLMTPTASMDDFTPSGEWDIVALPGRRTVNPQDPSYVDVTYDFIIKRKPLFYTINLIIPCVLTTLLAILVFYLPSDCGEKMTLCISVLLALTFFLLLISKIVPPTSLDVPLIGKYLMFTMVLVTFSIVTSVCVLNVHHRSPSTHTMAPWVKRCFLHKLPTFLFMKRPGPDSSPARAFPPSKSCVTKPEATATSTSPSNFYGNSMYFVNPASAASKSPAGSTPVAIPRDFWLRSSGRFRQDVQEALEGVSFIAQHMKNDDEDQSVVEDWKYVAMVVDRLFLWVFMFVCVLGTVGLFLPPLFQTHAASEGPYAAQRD
Sequence of Neuronal acetylcholine receptor; alpha3/beta4 (P32297 whole entry, the tested form may be a part): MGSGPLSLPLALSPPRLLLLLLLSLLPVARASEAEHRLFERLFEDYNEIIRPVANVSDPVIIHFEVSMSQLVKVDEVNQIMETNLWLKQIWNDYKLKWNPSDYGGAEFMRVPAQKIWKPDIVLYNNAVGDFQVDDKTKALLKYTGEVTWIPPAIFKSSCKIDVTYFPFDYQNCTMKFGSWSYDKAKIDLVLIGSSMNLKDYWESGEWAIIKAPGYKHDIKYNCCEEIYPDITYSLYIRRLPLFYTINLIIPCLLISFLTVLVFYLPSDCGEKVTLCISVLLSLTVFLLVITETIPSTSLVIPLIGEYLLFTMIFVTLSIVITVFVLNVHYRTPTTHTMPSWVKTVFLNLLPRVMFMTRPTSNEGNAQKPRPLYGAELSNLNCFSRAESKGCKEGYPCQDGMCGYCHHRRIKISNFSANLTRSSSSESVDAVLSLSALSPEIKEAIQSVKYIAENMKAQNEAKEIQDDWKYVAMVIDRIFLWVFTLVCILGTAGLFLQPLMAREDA

What is called inhibition is the share of the control response that was lost under treatment. By IC50 is commonly meant the midpoint of a concentration-inhibition curve. Turning to `CC[C@H](C)[C@@H]1NC(=O)[C@H](CCC(=O)O)NC(=O)[C@@H]2CCCN2C(=O)[C@H](Cc2cnc[nH]2)NC(=O)[C@H](CC(N)=O)NC(=O)[C@H](C(C)C)NC(=O)[C@H](CC(N)=O)NC(=O)[C@@H]2CSSC[C@H](NC(=O)CN)C(=O)N[C@@H](CSSC[C@@H](C(N)=O)NC1=O)C(=O)N[C@@H](CO)C(=O)N[C@@H](Cc1cnc[nH]1)C(=O)N1CCC[C@H]1C(=O)N[C@@H](C(C)C)C(=O)N2` (H-GCCSHPVCNVNHPEIC-NH2; disulfide 2-8, 3-16), the inhibition in test [1] was 89%; in [4], 94%; in test [5] it was 91%. In addition, the Ratio IC50 is over 10000 in the test filed under Homo sapiens [2]; over 20000 in the test filed under Rattus norvegicus [3]; over 50000 in the test listed under Homo sapiens [8]; over 50000 in the test listed under Homo sapiens [9]; over 50000 in the test listed under Homo sapiens [10]; over 20000 in the test listed under Rattus norvegicus [11]. Besides, the Activity in [6] was found to be 6%. Besides, the values for the IC50 in [7] and in test [12] were over 10000 nM and 179 nM, respectively.

(Values after ChEMBL document CHEMBL4811225 (J Med Chem, 2021).)
